Published values gathered from unrelated publications.
Each line is one published result; the experiments were not run side by side.
JAK3: Tyrosine-protein kinase JAK3 (JAK3, Homo sapiens, UniProt P52333)
MET: Hepatocyte growth factor receptor (MET, Homo sapiens, UniProt P08581)
CSF1R: Macrophage colony-stimulating factor 1 receptor (CSF1R, Homo sapiens, UniProt P07333)
IDE: Insulin-degrading enzyme (IDE, Homo sapiens, UniProt P14735)
P2RX7: P2X purinoceptor 7 (P2RX7, Homo sapiens, UniProt Q99572)
gag-pol integrase: Gag-Pol polyprotein, integrase (gag-pol, Human immunodeficiency virus 1, UniProt P12497)

CC(C)(C)n1nc(-c2ccc3nc(OC4CC4)ccc3c2)c(C(N)=O)c1N — IC50 (JAK3; cell-free assay): > 10000 nM
O=C(O)C(CCC(c1ccccc1)(c1ccccc1)c1ccccc1)NCc1ccccc1 (racemic) — IC50 (Kinesin-like protein KIF11 (KIF11, Homo sapiens, UniProt P52732); ATPase activity, inhibitor): > 49200 nM
Cc1cc(Oc2ccc(NC(=O)c3sc(-c4ccccn4)nc3C)cc2F)c2nncn2n1 — IC50 (MET; enzyme activity, inhibitor, mobility shift): 900 nM
O=C(Nc1cc(-c2ccc(Cl)cc2)[nH]n1)c1cccnc1 — IC50 (crk3 (Leishmania mexicana, UniProt O15851); enzyme activity, inhibitor, radiometric): 2400 nM
CCn1ncc2c1-c1cnc(N)c(c1)O[C@H](C)c1cc(F)ccc1-c1nn(C)nc1C2 — IC50 (CSF1R; enzyme activity, inhibitor, radiometric): 489 nM
Oc1c2ccccc2c2c3c(cccc13)N=N2 — IC50 (JAK3; enzyme activity, inhibitor): 344 nM
Cc1ccc(/C=C2\C=C(CC(=O)O)c3cc(F)ccc32)cc1 — IC50 (Prostaglandin G/H synthase 2 (Ptgs2, Mus musculus, UniProt Q05769); enzyme activity, inhibitor): ~26000 nM
NC(=O)c1ccc[n+]([C@@H]2O[C@H](COP(=O)([O-])OP(=O)(O)OC[C@H]3O[C@@H](n4cnc5c(N)ncnc54)[C@H](O)[C@@H]3O)[C@@H](O)[C@H]2O)c1 — IC50 (Protein mono-ADP-ribosyltransferase PARP3 (PARP3, Homo sapiens, UniProt Q9Y6F1); enzyme activity, inhibitor): 5000 nM
COC(=O)[C@H](Cc1c[nH]cn1)NC(=O)CN(CC(=O)O)Cc1ccncc1 — IC50 (IDE; enzyme activity, inhibitor, fluorescence): 6300 nM
CCCc1ccc(S(=O)(=O)Oc2ccccc2NC(=O)c2ccc3ncccc3c2)cc1 — IC50 (P2RX7; calcium signal, antagonist): 2170 nM
CC(C)OC(=O)[C@H](Cc1c[nH]cn1)NC(=O)CN(CC(=O)O)Cc1ccccc1 — IC50 (IDE; enzyme activity, inhibitor, fluorescence): 300 nM
CN1CCN(c2ccc(Nc3ncc4cc(C#N)c(=O)n(C5CCCC5)c4n3)cc2)CC1 — IC50 (Serine/threonine-protein kinase Nek9 (NEK9, Homo sapiens, UniProt Q8TD19); enzyme activity, inhibitor): 399 nM
Cc1cc(Oc2ccc(NC(=O)c3cc(-c4cccs4)no3)cc2F)c2nncn2n1 — IC50 (MET; enzyme activity, inhibitor, mobility shift): 540 nM
O=C(Nc1ccn(Cc2ccc(O)cc2C(F)(F)F)n1)c1c(F)cccc1F — IC50 (P2RX7; ion current): > 10000 nM
O=C(Nc1ccccc1OS(=O)(=O)c1ccc([N+](=O)[O-])cc1)c1ccc2ncccc2c1 — IC50 (P2RX7; calcium signal, antagonist): 1810 nM
Cc1cnc(-c2ccc(-c3ccc(NC(=O)Nc4c(F)cc(F)cc4F)cc3F)c3c2C(=O)NC3)[nH]1 — IC50 (TRAF2 and NCK-interacting protein kinase (TNIK, Homo sapiens, UniProt Q9UKE5); enzyme activity, inhibitor): 4.1 nM
O=C(O)CN(CCCc1ccccc1)CC(=O)N[C@H](CO)Cc1c[nH]cn1 — IC50 (IDE; enzyme activity, inhibitor, fluorescence): 1600 nM
O=C(Nc1ccccc1OS(=O)(=O)c1ccc(F)cc1)c1ccc2ncccc2c1 — IC50 (P2RX7; calcium signal, antagonist): 624 nM
CCOC(=O)c1cnc2[nH]ccc2c1N[C@@H]1CCCN(C(=O)CC#N)C1 — IC50 (JAK3; enzyme activity, inhibitor): 3.6 nM
O=C(O)CN(CCCc1ccccc1)CC(=O)N[C@@H](Cc1c[nH]cn1)C(=O)NCc1ccccc1 — IC50 (IDE; enzyme activity, inhibitor, fluorescence): 400 nM
O=C(Nc1ccccc1)c1cc([N+](=O)[O-])ccc1Cl — IC50 (Peroxisome proliferator-activated receptor alpha (PPARA, Homo sapiens, UniProt Q07869); ligand displacement, TR-FRET): 26 nM
CC(C)n1nc(-c2ccc3c(c2)sc2ccccc23)c2c(N)ncnc21 — IC50 (Calmodulin-domain protein kinase 1, putative (Cryptosporidium parvum, UniProt A3FQ16); enzyme activity, inhibitor): > 3000 nM
COc1ccc2c(Oc3ccc4c(C(=O)Nc5ccccc5N)cccc4c3)ccnc2c1 — IC50 (JAK3; enzyme activity, inhibitor): > 500 nM
CNC(=O)c1cc2c(Oc3ccc(NC(=O)C4(C(=O)Nc5ccc(F)cc5)CC4)cc3)ccnc2cc1OC — IC50 (Hepatocyte growth factor receptor (MET, Homo sapiens, UniProt P08581, Y1230D); enzyme activity, inhibitor, radiometric): 9 nM
O=C(O)[C@H](Cc1ccccc1)NC(=O)C1(c2ccccc2)CCN(S(=O)(=O)c2ccccc2)CC1 — IC50 (gag-pol integrase; enzyme activity, inhibitor, TR-FRET): 189000 nM
CC(C)C[C@H]1CC(=O)N[C@@H](C)C(=O)N[C@@H](CCCCCC(=O)O)C(=O)N[C@@H](Cc2c[nH]c3ccccc23)C(=O)N1 — IC50 (Histone deacetylase 3 (HDAC3, Homo sapiens, UniProt O15379); enzyme activity, inhibitor): 600 nM
COC(=O)[C@H](Cc1c[nH]cn1)NC(=O)CN(CCc1c[nH]c2ccccc12)CC(=O)O — IC50 (IDE; enzyme activity, inhibitor, fluorescence): 1200 nM
O=C(O)[C@H](Cc1ccccc1)NC(=O)C1(c2ccc(F)cc2)CCN(S(=O)(=O)c2ccccc2)CC1 — IC50 (gag-pol integrase; enzyme activity, inhibitor, TR-FRET): 91300 nM
COC(=O)[C@H](Cc1c[nH]cn1)NC(=O)CN(Cc1ccccc1)c1c(O)c(=O)c1=O — IC50 (IDE; enzyme activity, inhibitor, fluorescence): 12500 nM
Cc1ccc(-n2nc(C(C)(C)C)cc2NC(=O)Nc2ccc(OCCN3CCOCC3)c3ccccc23)cc1 — IC50 (Potassium voltage-gated channel subfamily A member 5 (KCNA5, Homo sapiens, UniProt P22460); ion current, inhibitor): 1100 nM
CCOc1ccc2c(-c3cc(C)nc(Nc4cc(OC)cc(C(F)(F)F)c4)n3)cnn2n1 — IC50 (Homeodomain-interacting protein kinase 1 (HIPK1, Homo sapiens, UniProt Q86Z02); enzyme activity, inhibitor): > 10000 nM
CCOCc1nc(O)c(-c2nnc(Cc3ccc(Cl)cn3)o2)c(O)c1-c1c(OC)cccc1OC — IC50 (Alpha-1B adrenergic receptor (ADRA1B, Homo sapiens, UniProt P35368); ligand displacement, radioligand): > 30000 nM
COC(=O)[C@H](Cc1c[nH]cn1)NC(=O)CN(CC(=O)O)Cc1ccc(C(F)(F)F)cc1 — IC50 (IDE; enzyme activity, inhibitor, fluorescence): 2000 nM
Cc1ccc(C(=O)Nc2ccc(Oc3cc4cnn(C)c4cc3-c3cn[nH]c3)c(F)c2)c(=O)n1-c1ccc(F)cc1 — IC50 (CSF1R; enzyme activity, inhibitor, radiometric): 32 nM
CCCCCCCCCCC[C@@H](C[C@@H]1OC(=O)[C@H]1CCCCCC)OC(=O)[C@H](CC(C)C)NC=O — IC50 (Lysosomal acid lipase/cholesteryl ester hydrolase (LIPA, Homo sapiens, UniProt P38571); enzyme activity, inhibitor): 168 nM
COC(=O)[C@H](Cc1c[nH]cn1)NC(=O)CN(CC(=O)O)Cc1ccc(C(C)(C)C)cc1 — IC50 (IDE; enzyme activity, inhibitor, fluorescence): 2900 nM
